Experimental data published in ChEMBL document CHEMBL2010740, “Synthesis and evaluation of 2-amido-3-carboxamide thiophene CB₂ receptor agonists for pain management” (Bioorg Med Chem Lett, 2012).
Calls of active or inactive are those of the source.

Experiments:
Rattus norvegicus [1] = test: Analgesic activity in rat complete Freund's adjuvant model of chronic inflammatory pain assessed as latency in paw withdrawal at 100 umol/kg, po administered 48 hrs after CFA-challenge measured after 60 mins; assay type: functional
Rattus norvegicus [2] = test: Analgesic activity in rat complete Freund's adjuvant model of chronic inflammatory pain assessed as reduction in thermal hyperalgesia at 3 umol/kg, ip administered 48 hrs after CFA-challenge measured after 60 mins; assay type: functional, organism-based
Cannabinoid receptor 1 [3] = molecular target: T1, Cannabinoid receptor 1 (Homo sapiens, UniProt P21554); test: Displacement of [3H]CP-55940 from human recombinant CB1 receptor expressed in CHO cells after 90 mins; assay type: cell-based
Outline: (§1)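 Competitive binding: [³H]CP-55,940 displaced from membranes of HEK 293 cells stably transfected with human or rat CB₂, or CHO cells stably transfected with human or rat CB₁. Reported as pKi. Determinations >2 (duplicate of duplicate).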

Rattus norvegicus [4] = test: Neurotoxicity in rat assessed as decrease in spontaneous locomotory activity at 100 umol/kg, ip after 30 mins; assay type: toxicity, organism-based; set-up: scale not given: the % may be the effect or the level left; conditions: in vivo, 0.5 h
Outline: (§2)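 Spontaneous horizontal locomotor activity in rats. Compound was given intraperitoneally 30 min before testing.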

Rattus norvegicus [5] = test: Analgesic activity in ip dosed rat incision model of post-operative pain assessed as reduction in paw withdrawal latency administered 90 mins post-surgical incision measured after 30 mins; assay type: functional, organism-based
Rattus norvegicus [6] = test: Analgesic activity in po dosed rat complete Freund's adjuvant model of chronic inflammatory pain assessed as latency in paw withdrawal administered 48 hrs after CFA-challenge measured after 60 mins; assay type: functional, organism-based
Rattus norvegicus [7] = test: Analgesic activity in rat complete Freund's adjuvant model of chronic inflammatory pain assessed as latency in paw withdrawal at 30 umol/kg, po administered 48 hrs after CFA-challenge measured after 60 mins; assay type: functional
Cannabinoid receptor 2 [8] = molecular target: T2, Cannabinoid receptor 2 (Rattus norvegicus, UniProt Q9QZN9); test: Agonist activity at rat recombinant CB2 receptor expressed in HEK293 cells co-expressing chimeric Gaq/o protein by FLIPR assay by FLIPR assay; assay type: functional, cell-based
T2 sequence (Q9QZN9 whole entry): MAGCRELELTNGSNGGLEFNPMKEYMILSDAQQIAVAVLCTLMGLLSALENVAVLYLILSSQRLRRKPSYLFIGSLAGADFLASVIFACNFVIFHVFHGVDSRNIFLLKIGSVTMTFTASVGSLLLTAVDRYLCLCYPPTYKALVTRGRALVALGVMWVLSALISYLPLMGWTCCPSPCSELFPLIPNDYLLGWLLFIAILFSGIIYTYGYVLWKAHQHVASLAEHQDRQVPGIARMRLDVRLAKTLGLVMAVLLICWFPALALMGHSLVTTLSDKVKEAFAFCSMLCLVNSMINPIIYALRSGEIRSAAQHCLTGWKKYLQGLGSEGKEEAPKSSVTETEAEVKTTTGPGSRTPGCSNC
Outline: (§3)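 FLIPR functional assay in HEK 293 cells stably co-expressing chimeric Gαq/o protein and the CB receptor. Net peak evoked response was compared with the peak response to CP-55,940.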

Rattus norvegicus [9] = test: Analgesic activity in rat chronic constriction injury model of neuropathic pain assessed as reduction in mechanical allodynia at 10 umol/kg, ip administered 2 weeks post-surgery measured after 30 mins; assay type: functional; set-up: scale not given: the % may be the effect or the level left
[10] = Plasma clearance in rat at 3 umol/kg, iv; assay type: ADME, organism-based
Cannabinoid receptor 1 [11] = molecular target: Cannabinoid receptor 1 (Rattus norvegicus, UniProt P20272); test: Agonist activity at rat recombinant CB1 receptor expressed in HEK293 cells assessed as inhibition of forskolin-induced cAMP production after 20 mins by ELISA; assay type: functional, cell-based
Outline: (§4)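 cAMP assay in HEK 293 cells stably expressing the relevant CB receptor, with a fixed concentration of forskolin. cAMP was quantified by ELISA. Activation is given as percent of the CP-55,940 control response.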

[12] = Half life in rat at 10 umol/kg, ip; assay type: ADME, organism-based; conditions: in vivo
[13] = Tmax in rat at 10 umol/kg, ip; assay type: ADME, organism-based; conditions: in vivo
Rattus norvegicus [14] = test: Analgesic activity in rat chronic constriction injury model of neuropathic pain assessed as reduction in mechanical allodynia at 3 umol/kg, ip administered 2 weeks post-surgery measured after 30 mins; assay type: functional; set-up: scale not given: the % may be the effect or the level left
Cannabinoid receptor 2 [15] = molecular target: T3, Cannabinoid receptor 2 (Homo sapiens, UniProt P34972); test: Agonist activity at human recombinant CB2 receptor expressed in HEK293 cells co-expressing chimeric Gaq/o protein by FLIPR assay; assay type: functional, cell-based; outline: as §3
[16] = Oral bioavailability in rat at 10 umol/kg, ip; assay type: ADME, organism-based; conditions: in vivo, intraperitoneal
[17] = Volume of distribution during terminal phase in rat at 3 umol/kg, iv; assay type: ADME, organism-based; conditions: in vivo, read-out: Vbeta
Cannabinoid receptor 2 [18] = molecular target: T2, Cannabinoid receptor 2; test: Agonist activity at rat recombinant CB2 receptor expressed in HEK293 cells assessed as inhibition of forskolin-induced cAMP production after 20 mins by ELISA; assay type: functional, cell-based; outline: as §4
Cannabinoid receptor 2 [19] = molecular target: T3, Cannabinoid receptor 2; test: Agonist activity at human recombinant CB2 receptor expressed in HEK293 cells assessed as inhibition of forskolin-induced cAMP production after 20 mins by ELISA; assay type: functional, cell-based; outline: as §4
Rattus norvegicus [20] = test: Neurotoxicity in rat assessed as decrease in spontaneous locomotory activity at 10 umol/kg, ip after 30 mins; assay type: toxicity, organism-based; set-up: scale not given: the % may be the effect or the level left; conditions: in vivo, 0.5 h; outline: as §2
[21] = Tmax in rat at 10 umol/kg, po; assay type: ADME, organism-based; conditions: in vivo
Cannabinoid receptor 2 [22] = molecular target: T3, Cannabinoid receptor 2; test: Displacement of [3H]CP-55940 from human recombinant CB2 receptor expressed in HEK293 cells after 90 mins; assay type: cell-based; outline: as §1
Cannabinoid receptor 1 [23] = molecular target: T1, Cannabinoid receptor 1; test: Agonist activity at human recombinant CB1 receptor expressed in HEK293 cells assessed as inhibition of forskolin-induced cAMP production after 20 mins by ELISA; assay type: functional, cell-based; outline: as §4
Rattus norvegicus [24] = test: Analgesic activity in rat incision model of post-operative pain assessed as reduction in paw withdrawal latency at 3 umol/kg, ip administered 90 mins post-surgical incision measured after 30 mins; assay type: functional; set-up: scale not given: the % may be the effect or the level left
[25] = Oral bioavailability in rat at 10 umol/kg; assay type: ADME, organism-based; conditions: in vivo
Rattus norvegicus [26] = test: Analgesic activity in rat incision model of post-operative pain assessed as reduction in paw withdrawal latency at 10 umol/kg, ip administered 90 mins post-surgical incision measured after 30 mins; assay type: functional; set-up: scale not given: the % may be the effect or the level left
Rattus norvegicus [27] = test: Analgesic activity in rat complete Freund's adjuvant model of chronic inflammatory pain assessed as reduction in thermal hyperalgesia at 10 umol/kg, ip administered 48 hrs after CFA-challenge measured after 60 mins; assay type: functional; set-up: scale not given: the % may be the effect or the level left
[28] = AUC in rat at 3 umol/kg, iv; assay type: ADME, organism-based; conditions: plasma
Rattus norvegicus [29] = test: Neurotoxicity in rat assessed as decrease in spontaneous locomotory activity at 30 umol/kg, ip after 30 mins; assay type: toxicity, organism-based; set-up: scale not given: the % may be the effect or the level left; conditions: in vivo, 0.5 h; outline: as §2
[30] = molecular target: T4, Cannabinoid receptor 2 (Rattus norvegicus) (UniProt Q9QZN9); test: Agonist activity at rat recombinant CB2 receptor expressed in HEK293 cells co-expressing chimeric Gaq/o protein by FLIPR assay by FLIPR assay relative to CP55940; assay type: functional, cell-based; outline: as §3
T4 sequence (whole entry): T2 sequence (Q9QZN9 whole entry)

[31] = AUC in rat at 10 umol/kg, ip; assay type: ADME, organism-based; conditions: plasma
Rattus norvegicus [32] = test: Analgesic activity in rat chronic constriction injury model of neuropathic pain assessed as reduction in mechanical allodynia at 30 umol/kg, ip administered 2 weeks post-surgery measured after 30 mins; assay type: functional; set-up: scale not given: the % may be the effect or the level left
Rattus norvegicus [33] = test: Analgesic activity in ip dosed rat spinal nerve ligation model of neuropathic pain assessed as […] administered 2 weeks post-surgery measured after 30 mins; assay type: functional, organism-based
Outline: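 Rat spinal nerve ligation (Chung) neuropathic pain model. Dosing was intraperitoneal, two weeks after surgery and 30 min before testing. Read-out was mechanical allodynia (paw withdrawal threshold), given as a dose–response.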

T3 sequence (P34972 whole entry): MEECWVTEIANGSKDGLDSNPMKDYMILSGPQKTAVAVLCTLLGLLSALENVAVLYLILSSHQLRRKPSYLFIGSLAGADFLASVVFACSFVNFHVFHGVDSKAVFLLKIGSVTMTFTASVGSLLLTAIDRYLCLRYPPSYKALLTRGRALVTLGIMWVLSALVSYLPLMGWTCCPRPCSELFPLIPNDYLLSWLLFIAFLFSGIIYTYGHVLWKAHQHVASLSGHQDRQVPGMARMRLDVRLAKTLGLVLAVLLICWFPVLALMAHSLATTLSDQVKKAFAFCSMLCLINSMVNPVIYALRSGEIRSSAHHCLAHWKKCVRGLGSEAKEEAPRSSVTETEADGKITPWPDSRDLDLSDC
T1 sequence (P21554 whole entry): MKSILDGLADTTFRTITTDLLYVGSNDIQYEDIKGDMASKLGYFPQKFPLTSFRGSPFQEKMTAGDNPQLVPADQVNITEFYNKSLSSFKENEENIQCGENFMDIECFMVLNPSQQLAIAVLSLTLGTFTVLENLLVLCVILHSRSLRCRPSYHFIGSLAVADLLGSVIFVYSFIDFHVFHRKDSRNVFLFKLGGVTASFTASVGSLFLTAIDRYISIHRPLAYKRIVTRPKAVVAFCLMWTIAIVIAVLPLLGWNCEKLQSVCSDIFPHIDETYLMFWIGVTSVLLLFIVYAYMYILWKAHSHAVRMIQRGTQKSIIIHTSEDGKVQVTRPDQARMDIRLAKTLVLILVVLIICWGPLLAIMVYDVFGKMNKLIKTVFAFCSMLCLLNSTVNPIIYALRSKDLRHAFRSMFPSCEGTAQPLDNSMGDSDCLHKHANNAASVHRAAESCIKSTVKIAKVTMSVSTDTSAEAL
Cannabinoid receptor 1 (Rattus norvegicus, UniProt P20272), sequence (P20272 whole entry): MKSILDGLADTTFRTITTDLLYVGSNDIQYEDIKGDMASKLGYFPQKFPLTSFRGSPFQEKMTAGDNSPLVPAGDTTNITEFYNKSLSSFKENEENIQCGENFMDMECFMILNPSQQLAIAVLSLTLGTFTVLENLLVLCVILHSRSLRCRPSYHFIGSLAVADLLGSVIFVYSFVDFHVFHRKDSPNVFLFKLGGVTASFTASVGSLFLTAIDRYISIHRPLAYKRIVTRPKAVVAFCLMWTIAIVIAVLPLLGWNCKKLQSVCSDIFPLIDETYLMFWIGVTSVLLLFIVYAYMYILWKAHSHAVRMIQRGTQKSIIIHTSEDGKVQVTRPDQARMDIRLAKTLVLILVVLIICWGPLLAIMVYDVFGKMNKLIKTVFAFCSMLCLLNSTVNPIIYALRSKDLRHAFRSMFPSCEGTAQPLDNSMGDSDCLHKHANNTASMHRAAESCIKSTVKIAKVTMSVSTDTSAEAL

CCCNC(=O)c1c(NC(=O)C23CC4CC(CC2C4)C3)sc2c1CCOC2
Activity (Rattus norvegicus [1]): 58%
Activity (Rattus norvegicus [2]): Active
Ki (Cannabinoid receptor 1 [3]): 1550 nM
Activity (Rattus norvegicus [4]): 83%
Activity (Rattus norvegicus [5]): Dose-dependent effect
Activity (Rattus norvegicus [6]): Dose-dependent effect
Activity (Rattus norvegicus [7]): 24%
IC50 (Cannabinoid receptor 2 [8]): 1550 nM
Activity (Rattus norvegicus [9]): 55%
clearance [10]: 63.3 mL/min/kg
IC50 (Cannabinoid receptor 1 [11]): 1410 nM
half-life [12]: 402 min
Tmax [13]: 36 min
Activity (Rattus norvegicus [14]): 22%
IC50 (Cannabinoid receptor 2 [15]): 70.8 nM
bioavailability [16]: 96%
Vd [17]: 8.7 L/kg
IC50 (Cannabinoid receptor 2 [18]): 9.33 nM
IC50 (Cannabinoid receptor 2 [19]): 1.95 nM
Activity (Rattus norvegicus [20]): 18%
Tmax [21]: 1.2 h
Ki (Cannabinoid receptor 2 [22]): 20.9 nM
IC50 (Cannabinoid receptor 1 [23]): 3.47 µM
Activity (Rattus norvegicus [24]): 21%
bioavailability [25]: 11%
Activity (Rattus norvegicus [26]): 45%
Activity (Rattus norvegicus [27]): 74%
AUC [28]: 320 ng·h/mL
Activity (Rattus norvegicus [29]): 50%
Imax [30]: 79%
AUC [31]: 1020 ng·h/mL
Activity (Rattus norvegicus [32]): 74%
Activity (Rattus norvegicus [33]): Dose-dependent effect
